Data published in ChEMBL document CHEMBL3045436, “Synthesis and antiviral activities of antofine analogues with different C-6 substituent groups” (2013).

Legend:
Format in all cases: functional
[1] = test system: Tobacco mosaic virus; assay: Antiviral activity against Tobacco mosaic virus (TMV) in tobacco plant leaf assessed as protection effect at 100 ug/ml after 3 to 4 days
How it was run: (§1)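 Compound smeared on the left half of growing N. tabacum var. Xanthi nc leaves of the same age, solvent on the right half as control. Leaves inoculated with TMV 12 h later. Local lesions counted 3−4 days after inoculation, three replicates. Inhibition % = (control − treated mean lesions)/control × 100.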

[2] = test system: Tobacco mosaic virus; assay: Antiviral activity against Tobacco mosaic virus (TMV) in tobacco plant leaf assessed as inactivation effect at 100 ug/ml after 3 to 4 days
How it was run: (§2)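 TMV mixed with an equal volume of compound solution for 30 min. The mixture was inoculated on the left half of N. tabacum var. Xanthi nc leaves, and virus mixed with solvent on the right half as control. Local lesions recorded 3−4 days after inoculation, three replicates. Inhibition % calculated from mean lesion numbers versus control.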

[3] = test system: Tobacco mosaic virus; assay: Antiviral activity against Tobacco mosaic virus (TMV) in tobacco plant leaf assessed as curative effect at 100 ug/ml after 3 to 4 days
How it was run: (§3)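 Whole plants of N. tabacum var. Xanthi nc at the same leaf age. Whole leaves dip-inoculated with TMV (6.0 × 10−3 mg/mL), then washed with water and dried. Compound smeared on the left half-leaf, solvent on the right as control. Local lesions counted 3−4 days after inoculation, three replicates. Inhibition % calculated from mean lesion numbers versus control.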

[4] = test system: Tobacco mosaic virus; assay: Antiviral activity against Tobacco mosaic virus (TMV) in tobacco plant leaf assessed as curative effect at 500 ug/ml after 3 to 4 days; how it was run: as §3
[5] = test system: Tobacco mosaic virus; assay: Antiviral activity against Tobacco mosaic virus (TMV) in tobacco leaf juice at 100 ug/ml after 72 hr by half-leaf method
How it was run: (§4)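 Detached leaf (half-leaf) assay in Nicotiana tabacum var. Xanthi nc, 5−6 growth stage. Whole leaf inoculated with TMV (5.88 × 10−2 μg/mL) by juice-leaf rubbing, then cut in half along the main vein. One half soaked 20 min in compound solution, the other in double-distilled water. Halves cultured 72 h at 25 °C. At least three replicates. Inhibition % = (control − treated mean local lesions)/control × 100.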

[6] = test system: Tobacco mosaic virus; assay: Antiviral activity against Tobacco mosaic virus (TMV) in tobacco plant leaf assessed as inactivation effect at 500 ug/ml after 3 to 4 days; how it was run: as §2
[7] = test system: Tobacco mosaic virus; assay: Antiviral activity against Tobacco mosaic virus (TMV) in tobacco plant leaf assessed as protection effect at 500 ug/ml after 3 to 4 days; how it was run: as §1
[8] = test system: Tobacco mosaic virus; assay: Antiviral activity against Tobacco mosaic virus (TMV) in tobacco leaf juice at 500 ug/ml after 72 hr by half-leaf method; how it was run: as §4

Row | Structure (SMILES) | inhibition at 100 µg/mL [1] | inhibition at 100 µg/mL [2] | inhibition at 100 µg/mL [3] | inhibition at 500 µg/mL [4] | inhibition at 100 µg/mL [5] | inhibition at 500 µg/mL [6] | inhibition at 500 µg/mL [7] | inhibition at 500 µg/mL [8]
1 | COc1ccc2c3c(c4cc(OC)c(OC)cc4c2c1)C[C@H]1CCCN1C3 [(-)-ANTOFINE] | 32.3% | 29.4% | 33.4% | 62.5% | 30.4% | 58% | 55.7% | 65.8%
2 | CCOc1ccc2c3c(c4cc(OC)c(OC)cc4c2c1)C[C@H]1CCCN1C3 | 10.4% | 28.5% | 27.2% | 49.7% | 32.5% | 43.7% | 40.2% | 50%
3 | CNCC(=O)N[C@@H](CO)C(=O)N[C@H]1[C@H](O)[C@@H](O)[C@H](n2ccc(N)nc2=O)O[C@@H]1C(N)=O [NINGNANMYCIN] | 38.4% | 25% | 23.1% | 58.7% | 26.8% | 54.2% | 57.9% | 69.3%
4 | CCOc1ccc2c3c(c4cc(OC)c(OC)cc4c2c1)C[C@@H]1CCCN1C3 | 28.5% | 23% | 24.3% | 51.1% | 25.6% | 53.2% | 48% | 56.2%
5 | COc1cc2c3c(c4ccc(OCCO)cc4c2cc1OC)CN1CCC[C@H]1C3 | 10.5% | 12% | 18.6% | 44% | 10% | 40.5% | 42.3% | 43.9%
6 | COc1cc2c3c(c4ccc(O)cc4c2cc1OC)CN1CCC[C@H]1C3 | 19.5% | 17.8% | 23.2% | 49.6% | 21.3% | 46.2% | 43.2% | 52.2%
7 | COc1cc2c3c(c4ccc(OCC#N)cc4c2cc1OC)CN1CCC[C@@H]1C3 | 42.3% | 38.7% | 44.1% | 75.1% | 40% | 72.3% | 74.5% | 79.3%
8 | COc1cc2c3c(c4ccc(OC(C)=O)cc4c2cc1OC)CN1CCC[C@H]1C3 | 16.2% | 19.3% | 22.4% | 59.4% | 30.6% | 58.5% | 54.2% | 68.7%
9 | COc1cc2c3c(c4ccc(OCCO)cc4c2cc1OC)CN1CCC[C@@H]1C3 | 39.5% | 40.9% | 42.8% | 74.2% | 47.5% | 70.4% | 71.6% | 78.2%
10 | C#CCOc1ccc2c3c(c4cc(OC)c(OC)cc4c2c1)C[C@@H]1CCCN1C3 | 40.9% | 42.4% | 45.5% | 74.9% | 48.6% | 70% | 71.6% | 75%
11 | COc1ccc2c3c(c4cc(OC)c(OC)cc4c2c1)C[C@@H]1CCCN1C3 [HYPOESTESTATIN 1] | 37.2% | 26.7% | 28.4% | 56.4% | 30.5% | 55.5% | 51.1% | 60.2%
12 | COc1cc2c3c(c4ccc(OCC#N)cc4c2cc1OC)CN1CCC[C@H]1C3 | 26.3% | 27.9% | 30.4% | 57.8% | 31.5% | 58.2% | 54.3% | 60%
13 | COc1cc2c3c(c4ccc(O)cc4c2cc1OC)CN1CCC[C@@H]1C3 | 35.4% | 33.5% | 42% | 72.4% | 40% | 65.3% | 60.4% | 70.5%
14 | C#CCOc1ccc2c3c(c4cc(OC)c(OC)cc4c2c1)C[C@H]1CCCN1C3 | 39.7% | 38.9% | 36.1% | 59.3% | 43.7% | 52.8% | 58.6% | 61.2%
